# Assay results reported in ChEMBL document CHEMBL4373727, “Thienopyrimidinone Derivatives That Inhibit Bacterial tRNA (Guanine37-N1)-Methyltransferase (TrmD) by Restructuring the Active Site with a Tyrosine-Flipping Mechanism” (J Med Chem, 2019).
# pIC50: −log10 of the molar value. The source made the active and inactive calls. The calls are words filed in the database; no cut-off is given here.
# How the values were obtained:
# [1] = molecular target: T1, tRNA (guanine-N(1)-)-methyltransferase (Pseudomonas aeruginosa (strain ATCC 15692 / DSM 22644 / CIP 104116 / JCM14847 / LMG 12228 / 1C / PRS 101 / PAO1), UniProt Q9HXQ1); assay: Inhibition of Pseudomonas aeruginosa tRNA (guanine(37)-N1)-methyltransferase (Leu5 to Asp25 residues) expressed in Escherichia coli BL21 (DE3) Rosetta T1R cells assessed as reduction in S-adenosyl-L-homocysteine production preincubated for 15 mins followed by 1.5 uM of tRNALeu(CAG) substrate and SAM addition and measured after 45 mins by MTase-Glo assay
# T1 sequence (Q9HXQ1 whole entry): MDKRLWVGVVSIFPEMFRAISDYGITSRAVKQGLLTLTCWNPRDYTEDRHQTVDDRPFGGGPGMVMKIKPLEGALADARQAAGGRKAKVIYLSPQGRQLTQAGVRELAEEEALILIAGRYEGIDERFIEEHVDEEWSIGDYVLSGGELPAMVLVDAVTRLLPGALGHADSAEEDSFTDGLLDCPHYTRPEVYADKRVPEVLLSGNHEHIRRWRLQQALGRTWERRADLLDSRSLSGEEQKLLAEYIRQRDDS
# Summary of the method: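 MTase-Glo luminescence assay. 8 nM TrmD preincubated 15 min at ambient temperature with serially diluted inhibitor (0–500 μM) in 50 mM Tris-HCl pH 8.0, 80 mM NaCl, 1 mM MgCl2, 0.5 mM DTT, 0.01% Triton X-100. Reaction with 2 μM SAM and tRNALeu(CAG), 45 min at 37 °C. Detection 30 min in the dark, SAH read against a standard curve. IC50 by nonlinear regression. Two independent experiments in duplicate.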
# Staphylococcus aureus [2] = assay: Antibacterial activity against methicillin-resistant Staphylococcus aureus ATCC 43300 at 100 uM incubated for 24 hrs; type: functional, organism-based
# Summary of the method: (§1)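 Single-concentration growth screen: 100 μM test compound with log-phase bacteria at about 5×10^5 cells/mL. Incubation 24 h at 37 °C. Growth read by OD600 and given as percent of untreated control. MRSA was grown in cation-adjusted Mueller–Hinton broth. M. smegmatis was grown in complete Middlebrook 7H9. Ampicillin and kanamycin served as positive controls.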
# Enterococcus faecalis [3] = assay: Antibacterial activity against Enterococcus faecalis ATCC 51299 at 100 uM incubated for 24 hrs; type: functional, organism-based
# Summary of the method: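 Single-concentration screen in brain heart infusion broth. Log-phase cells at ~5×10^5 cells/mL were grown with 100 μM compound for 24 h at 37 °C. Growth was read as OD600 and expressed as a percentage of untreated wells. DMSO and blank controls were included.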
# Streptococcus pneumoniae [4] = assay: Antibacterial activity against Streptococcus pneumoniae ATCC 49619 at 100 uM incubated for 24 hrs; type: functional, organism-based
# Summary of the method: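 Single 100 μM screen in MH medium with 3% defibrinated sheep blood at 37 °C under 5% CO2, ~5×10^5 cells/mL, 24 h.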
# [5] = system: Mycolicibacterium smegmatis; assay: Antibacterial activity against Mycolicibacterium smegmatis MC2 155 at 100 uM incubated for 24 hrs; type: functional, organism-based; summary of the method: as §1
# [6] = system: Mycobacterium tuberculosis; assay: Antibacterial activity against Mycobacterium tuberculosis ATCC 27294 at 100 uM incubated for 7 days; type: functional, organism-based
# Pseudomonas aeruginosa [7] = assay: Antibacterial activity against Pseudomonas aeruginosa PA14 incubated for 24 hrs by serial broth microdilution method; type: functional, organism-based
# Summary of the method: (§2)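 Log-phase cultures from four colonies grown overnight at 37 °C, inoculated at ~5×10^5 cells/mL in cation-adjusted Mueller–Hinton broth with serially diluted compound. Grown 24 h at 37 °C, then OD600 read. MIC50/MIC90 are the concentrations giving 50%/90% growth inhibition relative to drug-free controls. Two independent experiments in duplicate.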
# Acinetobacter baumannii [8] = assay: Antibacterial activity against Acinetobacter baumannii ATCC 17961 incubated for 24 hrs by serial broth microdilution method; type: functional; conditions: ATCC 17961, 24 h; summary of the method: as §2
# Klebsiella pneumoniae [9] = assay: Antibacterial activity against Klebsiella pneumoniae ATCC 13883 incubated for 24 hrs by serial broth microdilution method; type: functional, organism-based; summary of the method: as §2
# Salmonella enteritidis [10] = assay: Antibacterial activity against Salmonella enteritidis ATCC 13076 incubated for 24 hrs by serial broth microdilution method; type: functional, Salmonella enterica subsp. enterica serovar Enteritidis; conditions: Salmonella enterica, ATCC 13076, 24 h; summary of the method: as §2
# Escherichia coli [11] = assay: Antibacterial activity against Escherichia coli BW25113 incubated for 24 hrs by serial broth microdilution method; type: functional, organism-based; summary of the method: as §2
# Staphylococcus aureus [12] = assay: Antibacterial activity against methicillin-resistant Staphylococcus aureus ATCC 43300 incubated for 24 hrs by serial broth microdilution method; type: functional; conditions: ATCC 43300, 24 h
# Summary of the method: (§3)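 Growth read by OD600. MRSA in cation-adjusted Mueller–Hinton broth, M. smegmatis in complete 7H9. MIC50 and MIC90 are 50% and 90% growth inhibition versus drug-free controls. Two independent experiments, each in duplicate.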
# Enterococcus faecalis [13] = assay: Antibacterial activity against Enterococcus faecalis ATCC 51299 incubated for 24 hrs by serial broth microdilution method; type: functional, organism-based
# Summary of the method: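 Broth microdilution in brain heart infusion broth, ~5×10^5 cells/mL log-phase inoculum, serial compound dilutions, 24 h at 37 °C, OD600 read-out. MIC50/MIC90 are the concentrations giving 50%/90% growth inhibition relative to drug-free controls. Two independent experiments in duplicate.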
# Streptococcus pneumoniae [14] = assay: Antibacterial activity against Streptococcus pneumoniae ATCC 49619 incubated for 24 hrs by serial broth microdilution method; type: functional; conditions: ATCC 49619, 24 h
# Summary of the method: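 Cultured in MH medium plus 3% defibrinated sheep blood at 37 °C, 5% CO2. Log-phase inoculum ~5×10^5 cells/mL was exposed to serial compound dilutions for 24 h. MIC50/MIC90 are relative to drug-free controls. Two independent experiments in duplicate.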
# [15] = system: Mycolicibacterium smegmatis; assay: Antibacterial activity against Mycolicibacterium smegmatis MC2 155 incubated for 24 hrs by serial broth microdilution method; type: functional; conditions: MC2 155, 24 h; summary of the method: as §3
# [16] = system: Mycobacterium tuberculosis; assay: Antibacterial activity against Mycobacterium tuberculosis ATCC 27294 incubated for 7 days by broth dilution method; type: functional; conditions: ATCC 27294, 168 h
# Summary of the method: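 M. tuberculosis ATCC 27294 in complete 7H9 with 0.05% Tween 80, 0.5% glycerol and 10% ADC. Mid-log cells adjusted to OD600 0.1 and added 1:1 to 2-fold serial compound dilutions (highest 100 μM). Incubated 7 d at 37 °C with shaking at 80 rpm, then OD600 read. Isoniazid positive control. MIC50/MIC90 versus drug-free controls. Biological duplicates.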
# Pseudomonas aeruginosa [17] = assay: Bactericidal activity against Pseudomonas aeruginosa PA14 assessed as reduction in CFU at 1 to 4 times MIC90 incubated for 24 hrs; type: functional, organism-based
# Acinetobacter baumannii [18] = assay: Bactericidal activity against Acinetobacter baumannii ATCC 17961 assessed as reduction in CFU at 1 to 4 times MIC90 incubated for 24 hrs; type: functional; conditions: ATCC 17961, 24 h, read-out: MBC99.9
# Klebsiella pneumoniae [19] = assay: Bactericidal activity against Klebsiella pneumoniae ATCC 13883 assessed as reduction in CFU at 1 to 4 times MIC90 incubated for 24 hrs; type: functional, organism-based
# Salmonella enteritidis [20] = assay: Bactericidal activity against Salmonella enteritidis ATCC 13076 assessed as reduction in CFU at 1 to 4 times MIC90 incubated for 24 hrs; type: functional, Salmonella enterica subsp. enterica serovar Enteritidis; conditions: Salmonella enterica, ATCC 13076, 24 h; read-out: MBC99.9
# Escherichia coli [21] = assay: Bactericidal activity against Escherichia coli BW25113 assessed as reduction in CFU at 1 to 4 times MIC90 incubated for 24 hrs; type: functional, organism-based
# Staphylococcus aureus [22] = assay: Bactericidal activity against methicillin-resistant Staphylococcus aureus ATCC 43300 assessed as reduction in CFU at 1 to 4 times MIC90 incubated for 24 hrs; type: functional; conditions: ATCC 43300, 24 h, read-out: MBC99.9
# Enterococcus faecalis [23] = assay: Bactericidal activity against Enterococcus faecalis ATCC 51299 assessed as reduction in CFU at 1 to 4 times MIC90 incubated for 24 hrs; type: functional, organism-based
# Streptococcus pneumoniae [24] = assay: Bactericidal activity against Streptococcus pneumoniae ATCC 49619 assessed as reduction in CFU at 1 to 4 times MIC90 incubated for 24 hrs; type: functional; conditions: ATCC 49619, 24 h, read-out: MBC99.9
# [25] = system: Mycolicibacterium smegmatis; assay: Bactericidal activity against Mycolicibacterium smegmatis MC2 155 assessed as reduction in CFU at 1 to 4 times MIC90 incubated for 24 hrs; type: functional; conditions: MC2 155, 24 h, read-out: MBC99.9
structure (smiles),measurement,setting,value
CCCCCCCCCCCCNCc1ccc(CNC(=O)c2csc3nc[nH]c(=O)c23)cc1,pIC50,[1],6.42
same,Activity,Staphylococcus aureus [2],Active
same,Activity,Enterococcus faecalis [3],Active
same,Activity,Streptococcus pneumoniae [4],Active
same,Activity,[5],Active
same,Activity,[6],Active
same,MIC50,Pseudomonas aeruginosa [7],inactive
same,MIC90,Pseudomonas aeruginosa [7],inactive
same,MIC50,Acinetobacter baumannii [8],75 µM
same,MIC90,Acinetobacter baumannii [8],99 µM
same,MIC50,Klebsiella pneumoniae [9],inactive
same,MIC90,Klebsiella pneumoniae [9],inactive
same,MIC50,Salmonella enteritidis [10],> 100 µM
same,MIC90,Salmonella enteritidis [10],> 100 µM
same,MIC50,Escherichia coli [11],inactive
same,MIC90,Escherichia coli [11],inactive
same,MIC50,Staphylococcus aureus [12],5 µM
same,MIC90,Staphylococcus aureus [12],8.5 µM
same,MIC50,Enterococcus faecalis [13],inactive
same,MIC90,Enterococcus faecalis [13],inactive
same,MIC50,Streptococcus pneumoniae [14],62 µM
same,MIC90,Streptococcus pneumoniae [14],74 µM
same,MIC50,[15],17 µM
same,MIC90,[15],23 µM
same,MIC50,[16],44 µM
same,MIC90,[16],88 µM
same,MBC99.9,Pseudomonas aeruginosa [17],inactive
same,MBC,Acinetobacter baumannii [18],> 100 µM
same,MBC99.9,Klebsiella pneumoniae [19],inactive
same,MBC,Salmonella enteritidis [20],> 100 µM
same,MBC99.9,Escherichia coli [21],inactive
same,MBC,Staphylococcus aureus [22],34 µM
same,MBC99.9,Enterococcus faecalis [23],inactive
same,MBC,Streptococcus pneumoniae [24],> 100 µM
same,MBC,[25],69 µM
